In ChEMBL document CHEMBL1124216, “A novel class of potential central nervous system agents. 3-Phenyl-2-(1-piperazinyl)-5H-1-benzazepines” (1988):

How the values were obtained:
Type in all cases: functional
Mus musculus [1] = assay: Antireserpine activity (RES) of mice after peroral administration of 50 mg/kg of compound; Slight inhibition (31-50%); details: route oral
Mus musculus [2] = assay: Antiexploratory activity (EXPL) of mice determined by an antimex activity meter, 50 mg/kg of dose was administered perorally; Slight inhibition (31-50%); details: route oral
Mus musculus [3] = assay: Antiexploratory activity (EXPL) of mice determined by an antimex activity meter, 50 mg/kg of dose was administered perorally; No inhibition; details: route oral
Mus musculus [4] = assay: Antireserpine activity (RES) of mice after peroral administration of 50 mg/kg of compound; No inhibition; details: route oral
Mus musculus [5] = assay: Antimaximal electroshock seizure (MES) activity in mice after peroral administration of 100 mg/kg of compound; 0/5; details: route oral
Mus musculus [6] = assay: Antireserpine activity (RES) of mice after peroral administration of 100 mg/kg of compound; No inhibition; details: route oral
Mus musculus [7] = assay: Antitremorine activity(TRM) of mice after peroral administration of 50 mg/kg of compound; No inhibition; details: route oral
Mus musculus [8] = assay: Antitremorine activity(TRM) of mice after peroral administration of 100 mg/kg of compound; details: route oral
Mus musculus [9] = assay: Antiexploratory activity (EXPL) of mice determined by an antimex activity meter, 100 mg/kg of dose was administered perorally; No inhibition; details: route oral
Mus musculus [10] = assay: The homovanillic acid (HVA) levels in mouse brain at 50 mg/kg of dose.
Summary of the method: (§1)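 Mice dosed orally in 0.5% aqueous tragacanth; brains of five mice per compound pooled. Homovanillic acid measured in brain extracts and reported as brain level.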

Mus musculus [11] = assay: The homovanillic acid (HVA) levels in mouse brain at 10 mg/kg of dose.; summary of the method: as §1
Mus musculus [12] = assay: 3,4 -Dihydroxy phenylacetic acid (DOPAC) levels in mouse brain at 10 mg/kg dose.
Summary of the method: (§2)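 Male Std-ddY mice, 20-25 g, dosed orally with compound in 0.5% aqueous tragacanth. DOPAC was measured fluorometrically after purification by column chromatography on Sephadex G-10 and QAE-Sephadex. Brains from five mice per compound were pooled for each determination.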

Canis familiaris = assay: Inhibition of apomorphine induced emesis in dogs at 1 mg/kg of dose.; details: Canis lupus familiaris
Summary of the method: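 Beagle dogs (10-15 kg), groups of three, given compound po in a gelatin capsule; 2 h later apomorphine hydrochloride 0.3 mg/kg sc. Vomiting counted for 1 h; mean inhibition as percent of control. ED50 is the dose giving 50% inhibition of emesis, by Litchfield-Wilcoxon.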

Mus musculus [13] = assay: Exploratory activity of mice determined by an antimex activity meter, 50 mg/kg of dose was administered perorally; details: Mus musculus, po
Summary of the method: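 Male Std-ddY mice (20-25 g), five per dose; compound in 0.5% aqueous tragacanth given orally. Two hours later each mouse placed in an Animex activity meter cage and locomotor activity counted for 3 min. Mean suppression expressed as percent inhibition of control; ED50 by Litchfield-Wilcoxon.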

Mus musculus [14] = assay: Exploratory activity of mice determined by an antimex activity meter, 10 mg/kg of dose was administered perorally; details: route oral
Mus musculus [15] = assay: 3,4 -Dihydroxy phenylacetic acid (DOPAC) levels in mouse brain at 50 mg/kg dose.; summary of the method: as §2
Mus musculus [16] = assay: Antiexploratory activity (EXPL) of mice determined by an antimex activity meter, 10 mg/kg of dose was administered perorally; No inhibition; details: route oral
Mus musculus [17] = assay: Antiexploratory activity (EXPL) of mice determined by an antimex activity meter, 50 mg/kg of dose was administered perorally; Moderate inhibition (51-71%); details: route oral
Mus musculus [18] = assay: Antireserpine activity (RES) of mice after peroral administration of 100 mg/kg of compound; Moderate inhibition (51-71%); details: route oral
Mus musculus [19] = assay: Antiexploratory activity (EXPL) of mice determined by an antimex activity meter, 100 mg/kg of dose was administered perorally; Moderate inhibition (51-71%); details: route oral
Mus musculus [20] = assay: Antitremorine activity(TRM) of mice after peroral administration of 100 mg/kg of compound; Slight inhibition (31-50%); details: route oral

SMILES | inhibition in vivo at 50 mg/kg (Mus musculus [1]) [%] | inhibition in vivo at 50 mg/kg (Mus musculus [3]) [%] | Activity (Mus musculus [5]) | inhibition in vivo at 100 mg/kg (Mus musculus [6]) [%] | inhibition in vivo at 50 mg/kg (Mus musculus [7]) [%] | further results
Fc1ccc(C2=CCc3ccccc3N=C2N2CCNCC2)cc1 | 31 | – | – | – | – | inhibition in vivo at 50 mg/kg (Mus musculus [2]): 31%
COc1ccc(C2=CCc3ccccc3N=C2N2CCN(C)CC2)cc1 | 31 | < 30 | – | – | – | –
O=C(CCCN1CCN(C2=Nc3ccccc3CC=C2c2ccc(Cl)cc2)CC1)c1ccc(F)cc1 | – | – | – | – | – | inhibition in vivo at 50 mg/kg (Mus musculus [2]): 31%; inhibition in vivo at 50 mg/kg (Mus musculus [4]): < 30%
O=C(c1ccc(F)cc1)C1CCN(C2=Nc3ccccc3CC=C2c2ccc(Cl)cc2)CC1 | – | < 30 | 0 | < 30 | < 30 | –
C#CCN1CCN(C2=Nc3ccc(Br)cc3CC=C2c2ccccc2)CC1 | – | – | 0 | < 30 | – | inhibition in vivo at 100 mg/kg (Mus musculus [8]): < 30%; inhibition in vivo at 100 mg/kg (Mus musculus [9]): < 30%
CCCN1CCN(C2=Nc3ccccc3CC=C2c2ccc(F)cc2)CC1.O=C(O)/C=C/C(=O)O | – | – | – | – | – | Control (Mus musculus [10]): 557%; Control (Mus musculus [11]): 328%; Control (Mus musculus [12]): 166%; inhibition in vivo at 1 mg/kg (Canis familiaris): 100%; inhibition in vivo at 50 mg/kg (Mus musculus [13]): 61.4%; inhibition in vivo at 10 mg/kg (Mus musculus [14]): 18.5%; Control (Mus musculus [15]): 317%; inhibition in vivo at 10 mg/kg (Mus musculus [16]): < 30%; inhibition in vivo at 50 mg/kg (Mus musculus [17]): 51%
Clc1ccc(C2=CCc3ccccc3N=C2N2CCN(Cc3ccccc3)CC2)cc1 | 31 | < 30 | – | – | – | –
Clc1ccc(C2=CCc3ccccc3N=C2N2CCCCC2)cc1 | – | < 30 | 0 | < 30 | < 30 | –
CN1CCN(C2=Nc3ccccc3CC=C2c2ccccc2Cl)CC1.Cl.Cl | – | – | 0 | – | – | inhibition in vivo at 100 mg/kg (Mus musculus [18]): 51%; inhibition in vivo at 100 mg/kg (Mus musculus [19]): 51%; inhibition in vivo at 100 mg/kg (Mus musculus [20]): 31%
Cl.OC1CCN(C2=Nc3ccccc3CC=C2c2ccc(F)cc2)CC1 | – | < 30 | 0 | < 30 | < 30 | –
